In ChEMBL document CHEMBL1143520, “Bicyclic amidine inhibitors of nitric oxide synthase: discovery of perhydro-iminopyrindine and perhydro-iminoquinoline as potent, orally active inhibitors of inducible nitric oxide synthase” (Bioorg Med Chem Lett, 2005):
pIC50: −log10 of the molar value.

Key:
[1] = target: Nitric oxide synthase (inducible and endothelial) (Homo sapiens) (UniProt P35228+P29474); assay: Selectivity measured as the ratio of eNOS IC50/iNOS IC50; type: protein assay
Nitric oxide synthase 1 = Nitric oxide synthase 1 (Homo sapiens, UniProt P29475); assay: Inhibitory activity against human Neuronal nitric oxide synthase (nNOS)
Chain of Nitric oxide synthase 1 (P29475 whole entry): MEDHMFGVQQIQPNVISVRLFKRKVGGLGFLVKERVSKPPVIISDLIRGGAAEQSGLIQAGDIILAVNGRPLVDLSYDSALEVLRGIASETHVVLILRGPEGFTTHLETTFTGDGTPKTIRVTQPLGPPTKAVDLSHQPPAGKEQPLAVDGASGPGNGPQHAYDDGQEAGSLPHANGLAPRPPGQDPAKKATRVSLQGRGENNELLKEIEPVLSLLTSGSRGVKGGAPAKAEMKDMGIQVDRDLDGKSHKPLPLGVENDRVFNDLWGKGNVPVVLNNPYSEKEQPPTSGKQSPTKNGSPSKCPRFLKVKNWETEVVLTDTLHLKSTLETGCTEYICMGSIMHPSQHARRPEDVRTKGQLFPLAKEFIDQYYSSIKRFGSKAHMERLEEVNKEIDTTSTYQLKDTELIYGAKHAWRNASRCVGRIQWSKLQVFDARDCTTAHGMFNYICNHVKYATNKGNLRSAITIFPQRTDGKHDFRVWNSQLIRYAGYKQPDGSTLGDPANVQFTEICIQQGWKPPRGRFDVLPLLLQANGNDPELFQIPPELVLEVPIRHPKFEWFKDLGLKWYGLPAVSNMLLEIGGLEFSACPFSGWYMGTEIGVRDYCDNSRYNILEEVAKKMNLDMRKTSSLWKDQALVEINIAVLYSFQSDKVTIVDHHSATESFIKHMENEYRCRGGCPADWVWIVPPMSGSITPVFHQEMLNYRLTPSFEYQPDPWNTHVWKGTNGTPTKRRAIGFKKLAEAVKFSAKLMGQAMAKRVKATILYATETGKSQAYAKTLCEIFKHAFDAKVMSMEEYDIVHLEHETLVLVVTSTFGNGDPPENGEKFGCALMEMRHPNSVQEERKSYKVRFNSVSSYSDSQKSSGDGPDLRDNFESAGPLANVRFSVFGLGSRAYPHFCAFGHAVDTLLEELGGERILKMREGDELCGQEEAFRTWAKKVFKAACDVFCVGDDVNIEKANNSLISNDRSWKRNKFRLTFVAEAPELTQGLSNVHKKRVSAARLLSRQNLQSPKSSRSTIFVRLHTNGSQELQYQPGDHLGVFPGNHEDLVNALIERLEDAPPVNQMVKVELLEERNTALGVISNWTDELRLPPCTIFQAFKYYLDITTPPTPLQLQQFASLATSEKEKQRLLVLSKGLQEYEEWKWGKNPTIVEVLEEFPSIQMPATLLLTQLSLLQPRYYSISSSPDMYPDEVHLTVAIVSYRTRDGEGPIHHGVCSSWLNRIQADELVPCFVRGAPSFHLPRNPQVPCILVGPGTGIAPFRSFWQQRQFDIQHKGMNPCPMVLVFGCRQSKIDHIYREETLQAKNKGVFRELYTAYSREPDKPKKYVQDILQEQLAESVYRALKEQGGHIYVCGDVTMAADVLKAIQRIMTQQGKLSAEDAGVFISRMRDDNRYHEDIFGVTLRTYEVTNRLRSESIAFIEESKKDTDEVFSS

[2] = target: Nitric oxide synthase, inducible (Homo sapiens, UniProt P35228); assay: Inhibitory activity against human Inducible nitric oxide synthase (iNOS)
Chain of Nitric oxide synthase, inducible (P35228 whole entry): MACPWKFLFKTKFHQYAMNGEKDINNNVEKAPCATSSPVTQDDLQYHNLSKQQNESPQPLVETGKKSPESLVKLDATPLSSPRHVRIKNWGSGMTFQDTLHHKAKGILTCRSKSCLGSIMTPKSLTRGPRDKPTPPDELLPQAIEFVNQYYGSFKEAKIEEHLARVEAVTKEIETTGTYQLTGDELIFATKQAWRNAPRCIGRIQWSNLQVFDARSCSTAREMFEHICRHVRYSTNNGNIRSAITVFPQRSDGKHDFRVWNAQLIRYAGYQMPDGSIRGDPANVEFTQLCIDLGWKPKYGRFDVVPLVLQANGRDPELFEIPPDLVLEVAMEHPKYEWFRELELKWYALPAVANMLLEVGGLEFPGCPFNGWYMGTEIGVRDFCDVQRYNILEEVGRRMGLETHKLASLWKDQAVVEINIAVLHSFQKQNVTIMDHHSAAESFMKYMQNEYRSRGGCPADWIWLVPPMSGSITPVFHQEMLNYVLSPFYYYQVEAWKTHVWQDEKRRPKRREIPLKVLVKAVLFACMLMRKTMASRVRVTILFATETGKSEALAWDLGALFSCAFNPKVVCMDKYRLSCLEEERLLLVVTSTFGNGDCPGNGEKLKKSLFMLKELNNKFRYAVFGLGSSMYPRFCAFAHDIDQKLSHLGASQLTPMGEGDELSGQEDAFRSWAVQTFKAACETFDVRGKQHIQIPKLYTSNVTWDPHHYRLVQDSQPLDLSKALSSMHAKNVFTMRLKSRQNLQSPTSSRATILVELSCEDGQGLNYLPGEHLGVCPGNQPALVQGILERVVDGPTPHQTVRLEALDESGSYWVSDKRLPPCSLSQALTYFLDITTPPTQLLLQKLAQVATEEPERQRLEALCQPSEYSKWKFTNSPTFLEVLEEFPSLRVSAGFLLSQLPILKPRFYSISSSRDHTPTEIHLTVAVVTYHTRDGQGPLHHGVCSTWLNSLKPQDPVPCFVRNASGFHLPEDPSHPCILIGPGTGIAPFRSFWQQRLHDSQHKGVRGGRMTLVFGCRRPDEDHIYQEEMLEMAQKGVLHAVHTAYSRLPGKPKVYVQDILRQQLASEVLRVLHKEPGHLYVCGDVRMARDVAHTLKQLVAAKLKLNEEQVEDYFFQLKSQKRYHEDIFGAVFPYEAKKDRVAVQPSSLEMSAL

Nitric oxide synthase 3 = target: T1, Nitric oxide synthase 3 (Homo sapiens, UniProt P29474); assay: Inhibitory activity against human Endothelial nitric oxide synthase (eNOS)
T1 sequence (P29474 whole entry): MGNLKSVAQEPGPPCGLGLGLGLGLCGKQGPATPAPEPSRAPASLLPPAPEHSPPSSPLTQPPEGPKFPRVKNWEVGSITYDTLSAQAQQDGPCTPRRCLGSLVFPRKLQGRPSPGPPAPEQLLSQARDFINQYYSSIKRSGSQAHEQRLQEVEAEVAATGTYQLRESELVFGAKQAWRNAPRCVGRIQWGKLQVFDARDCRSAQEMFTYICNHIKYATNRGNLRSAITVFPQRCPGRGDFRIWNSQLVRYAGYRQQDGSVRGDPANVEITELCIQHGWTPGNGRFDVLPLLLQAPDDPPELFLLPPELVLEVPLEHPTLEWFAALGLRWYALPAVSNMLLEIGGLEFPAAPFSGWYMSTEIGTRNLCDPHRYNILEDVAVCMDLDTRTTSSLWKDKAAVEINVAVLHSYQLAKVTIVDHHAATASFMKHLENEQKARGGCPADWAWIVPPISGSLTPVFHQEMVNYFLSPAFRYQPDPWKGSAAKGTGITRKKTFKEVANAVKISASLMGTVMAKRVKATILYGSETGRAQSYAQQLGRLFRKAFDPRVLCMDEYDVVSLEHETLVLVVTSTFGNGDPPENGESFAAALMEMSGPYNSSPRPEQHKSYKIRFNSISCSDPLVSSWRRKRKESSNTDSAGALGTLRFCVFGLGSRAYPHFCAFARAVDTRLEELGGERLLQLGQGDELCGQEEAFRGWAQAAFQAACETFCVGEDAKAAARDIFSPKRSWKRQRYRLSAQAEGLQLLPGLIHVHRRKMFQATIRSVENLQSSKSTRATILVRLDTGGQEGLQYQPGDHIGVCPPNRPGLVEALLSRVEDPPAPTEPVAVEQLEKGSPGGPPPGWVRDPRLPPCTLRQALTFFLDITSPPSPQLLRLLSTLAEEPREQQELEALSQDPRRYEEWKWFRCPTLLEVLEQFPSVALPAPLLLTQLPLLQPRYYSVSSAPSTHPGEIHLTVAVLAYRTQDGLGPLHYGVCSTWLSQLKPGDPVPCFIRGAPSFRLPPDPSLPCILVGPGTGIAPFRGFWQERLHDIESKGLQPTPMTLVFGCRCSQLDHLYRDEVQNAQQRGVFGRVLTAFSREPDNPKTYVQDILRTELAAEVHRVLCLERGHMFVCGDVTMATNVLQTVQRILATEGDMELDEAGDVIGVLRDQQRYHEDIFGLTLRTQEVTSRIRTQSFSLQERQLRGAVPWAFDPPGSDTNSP

Rattus norvegicus [3] = assay: Percentage inhibition of plasma nitrite/nitrate after peroral administration of 10 mg/kg of compound to rats 4 hr prior to LPS treating; type: functional; settings: route oral
Summary of the method: (§1)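 Rats given 10 mg/kg po at set times before LPS challenge. Plasma nitrate/nitrite measured 5 h after LPS: nitrate reduced to nitrite by nitrate reductase, then fluorometric nitrite read-out. Reported as % inhibition of plasma NOx.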

Rattus norvegicus [4] = assay: Effective dose causing 50% reduction in plasma nitrite relative to control animals after intravenous administration in LPS treated rats; type: functional
Summary of the method: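 Rat endotoxin model: LPS challenge, then iv dosing 2 h after LPS. Plasma collected 5 h after LPS. Nitrate converted to nitrite with nitrate reductase, then total nitrite/nitrate measured fluorometrically.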

Rattus norvegicus [5] = assay: Percentage inhibition of plasma nitrite/nitrate after peroral administration of 10 mg/kg of compound to rats 1 hr prior to LPS treating; type: functional; settings: route oral; summary of the method: as §1
Rattus norvegicus [6] = assay: Percentage inhibition of plasma nitrite/nitrate after peroral administration of 10 mg/kg of compound to rats 16 hr prior to LPS treating; type: functional; settings: route oral; summary of the method: as §1
Rattus norvegicus [7] = assay: Percentage inhibition of plasma nitrite/nitrate after peroral administration of 10 mg/kg of compound to rats 2 hr prior to LPS treating; type: functional; settings: route oral; summary of the method: as §1

Structure (SMILES) | Selectivity [1] | pIC50 (Nitric oxide synthase 1) | pIC50 [2] | pIC50 (Nitric oxide synthase 3) | inhibition in vivo at 10 mg/kg (Rattus norvegicus [3]) [%] | ED50 (Rattus norvegicus [4]) [mg/kg] | inhibition in vivo at 10 mg/kg (Rattus norvegicus [5]) [%] | inhibition in vivo at 10 mg/kg (Rattus norvegicus [6]) [%] | inhibition in vivo at 10 mg/kg (Rattus norvegicus [7]) [%]
C[C@@H]1CC(N)=N[C@@H]2CCC[C@H]12 (stereo in doubt; 10a) [listing 1 of 2 here] | 40 |  |  |  |  |  |  |  | 
NC1=N[C@H]2CCCC[C@@H]2CC1 |  | 6.28 | 6.28 | 5.26 |  |  |  |  | 
NC1=Nc2ccccc2CC1 | 6.1 | 5.31 | 4.85 | 4.07 |  |  |  |  | 
C[C@H]1CC(N)=N[C@H]2CCCC[C@H]21 |  | 6.21 | < 5.30 | < 5.30 |  |  |  |  | 
N=C1CCCCN1 |  |  | 6.52 | 6.20 |  |  |  |  | 
C[C@@H]1CC(N)=N[C@@H]2CCCC[C@H]12 | 37 | 7.28 | 7.66 | 6.08 | 74 | 0.19 | 57 | 42 | 69
C[C@@H]1CC(N)=N[C@@H]2CCC[C@H]12 (stereo in doubt; 10) [listing 1 of 2 here] |  | 7.51 | 7.82 | 6.33 |  |  |  |  | 
C[C@@H]1CC(N)=N[C@@H]2CCC[C@H]12 (stereo in doubt; 10) [listing 2 of 2 here] | 31 |  |  |  |  |  |  |  | 
C[C@@H]1CC(N)=N[C@@H]2CCCCC[C@H]12 | 5.2 | 5.89 | 6.07 | 5.35 |  |  |  |  | 
C[C@@H]1CC(N)=N[C@@H]2CCC[C@H]12 (stereo in doubt; 10a) [listing 2 of 2 here] |  | 7.68 | 8.05 | 6.44 | 52 | 0.25 | 95 | 39 | 80
C[C@H]1CC(N)=N[C@H]2CCC[C@H]21 | 6.5 | 7.44 | 6.88 | 6.06 |  |  |  |  | 
C[C@@H]1CC(N)=N[C@H]2CCCC[C@@H]12 | 52 | 6.72 | 7.42 | 5.70 |  |  |  |  | 
NC1=N[C@H]2CCCC[C@H]2CC1 | 67 | 6.61 | 6.73 | 4.90 |  |  |  |  | 
CC1CCN=C(N)C1 (configuration not stated) |  |  | 7.43 |  |  | 0.5 |  |  | 
